UCH37 DUB inh: inhibitors of human deubiquitinating enzyme UCH37; 330,000 compounds, 0.33% hits; inhibition, % (no concentration beside the values); purified proteasome/UCH37, Ub-AMC cleavage fluorescence;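 active = mean inhibition over replicate wells above about 20%, limit read from the data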;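 also: 0% = compound-free wells with enzyme and 100% = wells lacking proteasome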
Target sequence (Q9Y5K5 whole entry, looked up): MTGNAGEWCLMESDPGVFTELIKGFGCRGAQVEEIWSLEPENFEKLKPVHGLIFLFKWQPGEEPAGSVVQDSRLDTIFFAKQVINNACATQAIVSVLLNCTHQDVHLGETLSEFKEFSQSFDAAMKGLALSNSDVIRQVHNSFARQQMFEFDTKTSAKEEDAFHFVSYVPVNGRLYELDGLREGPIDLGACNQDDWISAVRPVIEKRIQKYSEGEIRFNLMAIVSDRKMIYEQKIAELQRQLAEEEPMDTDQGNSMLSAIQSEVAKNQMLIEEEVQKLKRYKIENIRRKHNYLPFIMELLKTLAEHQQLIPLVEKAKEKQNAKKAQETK
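assay system = human UCH37 enzyme supplied as purified proteasome complex | amount = proteasome at 0.15 nM in the dispensed enzyme solution | schedule = 30 min compound-proteasome preincubation then 25 min substrate reaction, room temperature | measured by = fluorescence, ex 355 nm, em 460 nm | benchmarks = no-proteasome wells (full inhibition) and compound-free wells (no inhibition)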
ATG4B inh: blocks human ATG4B protease cleavage of LC3 substrate; ATG4B cleavage of LC3-PLA2, NBD-HPC fluorescence, 1 h; inhibition, % at 8.33 µM; 340,000 compounds, 0.51% hits; AID 504462; in the data active = inhibition above about 40%
Rin1 Abl inh: inhibitors of human Rin1-Abl protein interaction | 360,000 compounds, 0.4% hits | inhibition, % at 7.35 µM | TR-FRET Rin1/Abl binding, biochemical; in the data active = inhibition above about 5%, passing the limit was not always enough
Tb MetRS inh: Trypanosoma brucei MetRS inhibition | AID 624268 | 360,000 compounds, 0.4% hits | inhibition, % at 11.9 µM | purified T. brucei MetRS, ATP depletion, Kinase-Glo luminescence;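 active = inhibition above a per-plate cutoff of the control wells' mean inhibition plus 3 SD, cut at about 5.5% in these data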;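 also: 0% = DMSO wells median and 100% = median of wells with control inhibitor compound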
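Assay system: T. brucei methionyl-tRNA synthetase, purified | Medium: HEPES buffer with MgCl2, KCl, DTT, spermine, BSA, pyrophosphatase | Compound: 11.9 µM single point | Incubation: 15 min enzyme-compound preincubation, 2 h reaction, 10 min detection, 25 °C | Measured by: Kinase-Glo luciferase luminescence reporting remaining unconsumed ATP | Measure: % inhibition normalized to control-well medians | Replication: Singlicate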
TbMetRS confirm: Trypanosoma brucei MetRS inhibition confirmed; shares compounds with Tb MetRS inh; T. brucei MetRS enzyme, luminescence (ATP depletion); inhibition, % at 11.9 µM; 1,400 compounds, 93% hits; AID 624412; in the data active = inhibition above about 7%
Jurkat tox: kills Jurkat cells in T. brucei MetRS counterscreen | shares compounds with Tb MetRS inh | AID 624413 | inhibition, % at 8.3 µM | Jurkat cells viability, ATP luminescence | 1,400 compounds, 12% hits; in the data active = inhibition above about 15%;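 also: 0% = vehicle and 100% = reference inhibitor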
TbMetRS FP orth: inhibits T. brucei methionyl tRNA synthetase in orthogonal FP test | AID 651607 | purified T. brucei MetRS, fluorescence polarization | shares compounds with Tb MetRS inh | inhibition, % at 11.9 µM | 1,400 compounds, 44% hits; in the data active = inhibition above about 17%;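 also: 0% = vehicle wells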
Active calls of the source: *; nt = no result given. The list is not random: actives were taken first. Their share in the collection is about 1.4%.

SMILES | UCH37 DUB inh | ATG4B inh | Rin1 Abl inh | Tb MetRS inh | TbMetRS confirm | Jurkat tox | TbMetRS FP orth
CN(CC(=O)Nc1ccc(Cl)c(C(F)(F)F)c1)C(=O)/C=C/c1ccco1 | 1 | 0 | -1 | 29* | 38* | 1 | 21*
COc1cccc(CC(=O)Nc2nc3ccccc3[nH]2)c1 | 0 | 5 | 5 | 6.0* | 14* | 0 | 7
C#Cc1ccc([C@@H]2C=C(C(=O)NCc3nc4ccccc4[nH]3)O[C@H](OCC)[C@H]2CCCO)cc1 | 0 | -1 | 3 | 28* | 51* | 6 | 33*
COc1ccc(NC(=O)COc2cccc(-n3cnnn3)c2)cc1 | 1 | 8 | 3 | 10.0* | 20* | -1 | 13
O=C(O)c1cccc(Cn2c(Cl)c(/C=N/NC(=O)c3cc4ccccc4cc3O)sc2=O)c1 | nt | 10 | 0 | 5.7* | 18* | -1 | 34*
O=C(NCc1ccco1)C(Cc1ccccc1)N1C(=O)C2C3C=CC(C3)C2C1=O (stereo not given) | 6 | 10 | -1 | -1 | nt | nt | nt
Cc1cccc(N2CCN(c3ccc(N4C(=O)CCCC4=O)cc3[N+](=O)[O-])CC2)c1C | 4 | -3 | -5 | 0 | nt | nt | nt
CN(CC(=O)Nc1ccc(Cl)c(C(F)(F)F)c1)C(=O)/C=C/c1cccs1 | 2 | 5 | 2 | 21* | 70* | 5 | 41*
C[C@H](CO)N1C[C@H](C)[C@@H](CN(C)Cc2ccccc2)Oc2c(NS(=O)(=O)c3ccccc3)cccc2C1=O | 5 | -4 | 1 | 0 | nt | nt | nt
O=C(Nc1ccc(Br)cc1)c1cccc(-n2cnnn2)c1 | 2 | -5 | -1 | 6.5* | 13* | 2 | 6
O=C(C[C@H]1C(=O)N(Cc2ccccc2)C[C@@H]1Cc1ccccc1)Nc1ccc(Br)cc1 | nt | nt | -2 | 10* | 30* | 7 | 8
CSC[C@H]1CN(Cc2ccccc2)C(=O)[C@@H]1CC(=O)Nc1ccc(Br)cc1 | nt | nt | -3 | 17* | 30* | 0 | 11
O=C(C[C@H]1C(=O)N(Cc2cccnc2)C[C@@H]1Cc1ccccc1)Nc1ccc(Br)cc1 | nt | nt | 2 | 41* | 67* | 11 | 41*
CCOc1ccc(OCCN2C(=O)c3ccccc3C2=O)cc1 | 3 | 0 | 0 | 0 | nt | nt | nt
CCO[C@H]1OC(C(=O)NCc2nc3ccccc3[nH]2)=C[C@@H](c2ccc(C(F)(F)F)cc2)[C@@H]1CCCO | 3 | -10 | 0 | 11* | 35* | 6 | 12
Brc1ccccc1OCCCN1CCOCC1 | 3 | -3 | 2 | -1 | nt | nt | nt
CC(C)OCCCNc1ncnc2c1[nH]c1ccccc12 | -33 | 9 | -2 | 74* | 87* | 38* | 64*
O=C(COc1ccc2ccccc2c1)Nc1nc2ccccc2[nH]1 | 4 | 4 | 1 | 9.1* | 12* | 2 | 5
COc1ccc2c(c1)CCC(C)N2C(=O)C(=O)c1c[nH]c2ccccc12 (stereo not given) | 1 | -3 | -7 | 12* | 17* | 15 | 10
O=C(Nc1ccc(Cl)c(Cl)c1)OCCNC(=O)c1cccc(Cl)c1 | 4 | -6 | -2 | 40* | 58* | 5 | 35*
COC(=O)CSc1nc(COc2ccccc2)nc2ccccc12 | 6 | -5 | 1 | 0 | nt | nt | nt
O=C(CSc1nnc2ccc(-c3ccc(Br)cc3)nn12)NCC1CCCO1 (stereo not given) | -15 | -6 | -1 | 8.0* | 33* | 1 | 12
COc1ccc([C@H]2CN(c3ccc(OC)cc3)C(=O)[C@@H]2CC(=O)Nc2ccc(Br)cc2)cc1 | nt | nt | -3 | 8.6* | 19* | 10 | 8
O=C(C[C@H]1C(=O)N(Cc2ccccc2)C[C@@H]1c1ccc(Br)cc1)Nc1ccc(Br)cc1 | nt | nt | -1 | 77* | 94* | 6 | 83*
O=C(NC1CCC(O)CC1)c1cccnc1Sc1ccccc1Cl (stereo not given) | -1 | 5 | 2 | 0 | nt | nt | nt
SMILES | UCH37 DUB inh | ATG4B inh | Rin1 Abl inh | Tb MetRS inh | TbMetRS confirm | Jurkat tox | TbMetRS FP orth
Cc1ccc(S(=O)(=O)NCC(=O)NCC2CCCCC2)cc1C | -1 | -1 | 1 | -1 | nt | nt | nt
NC(=O)[C@@H]1CCCNc2c(I)cc([N+](=O)[O-])cc2C(=O)N[C@@H](CO)C(=O)N[C@@H](Cc2ccc(O)cc2)C(=O)N1 | 0 | 5 | -3 | 7.4* | 21* | 8 | 5
O=C(COc1cccc(-n2cnnn2)c1)Nc1ccccc1 | 1 | 3 | 3 | 11* | 19* | 9 | 17*
Cc1ccc(-c2nnc(Nc3ccccc3)c3ccccc23)cc1S(=O)(=O)NCC1CCCO1 (stereo not given) | -7 | -4 | -7 | -1 | nt | nt | nt
CC(=O)Nc1ccc(NC(=O)CCn2c(=O)oc3ccccc32)cc1 | 0 | -9 | 1 | -1 | nt | nt | nt
CCO[C@@H]1OC(C(=O)NCc2nc3ccccc3[nH]2)=C[C@H](c2ccc(C(F)(F)F)cc2)[C@H]1CCCO | 2 | -10 | 1 | 33* | 61* | 3 | 38*
COC(=O)c1[nH]c2ccc(C)cc2c1NC(=O)CN1CCN(c2ccc(F)cc2)CC1 | -6 | -21 | 1 | 0 | nt | nt | nt
